Reference: ChEMBL document CHEMBL1781977, “Design and synthesis of 3,5-diarylisoxazole derivatives as novel class of anti-hyperglycemic and lipid lowering agents” (Bioorg Med Chem, 2009)
Calls of active or inactive are those of the source. The calls are words filed in the database; no cut-off is given here.

Key:
Rattus norvegicus [1] = assay: Antihyperglycemic activity against sucrose challenged streptozotocin-induced diabetic Sprague-Dawley albino rat assessed as reduction in blood glucose level at 100 mg/kg, po administered 30 mins before sucrose challenge measured after 24 hrs; assay type: functional
How it was run: (§1)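 Male Sprague Dawley rats, 160 ± 20 g, fasted overnight, given streptozotocin 60 mg/kg ip in 100 mM citrate pH 4.5. Rats with glucose 144–270 mg/dl at 48 h count as diabetic, 5–6 per group. Dosed 100 mg/kg orally in 1.0% gum acacia. Sucrose 2.5 g/kg given 30 min later. Glucose read at 30–300 min and 24 h. Non-responders excluded.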

[2] = target: T1, Tyrosine-protein phosphatase non-receptor type 1 (Homo sapiens) (UniProt P18031); assay: Inhibition of protein tyrosine phosphatase-1B at 10 uM incubated for 10 mins using pNPP substrate by modified Goldstein method; set-up: Activity: scale not given: the % may be the effect or the level left
T1 sequence (whole entry): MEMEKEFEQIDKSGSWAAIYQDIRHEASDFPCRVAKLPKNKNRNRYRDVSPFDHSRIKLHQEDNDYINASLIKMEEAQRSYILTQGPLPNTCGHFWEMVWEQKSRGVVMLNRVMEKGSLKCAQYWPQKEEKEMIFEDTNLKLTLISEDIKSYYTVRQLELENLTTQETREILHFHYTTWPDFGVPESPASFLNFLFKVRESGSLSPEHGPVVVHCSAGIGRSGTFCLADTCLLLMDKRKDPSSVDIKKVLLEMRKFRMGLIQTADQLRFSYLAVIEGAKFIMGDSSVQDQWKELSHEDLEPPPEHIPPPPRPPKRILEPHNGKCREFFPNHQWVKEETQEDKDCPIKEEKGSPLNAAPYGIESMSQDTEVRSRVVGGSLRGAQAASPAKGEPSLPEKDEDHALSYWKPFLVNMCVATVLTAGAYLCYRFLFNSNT
How it was run: (§2)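 PTP-1B: compound preincubated 10 min with enzyme, with or without 0.01% Triton X-100. Then 10 mM pNPP in 50 mM HEPES pH 7.0 with 1 mM DTT and 2 mM EDTA, 30 min at 37 °C. Stopped with 0.1 N NaOH; absorbance read at 410 nm. p-Nitrophenolate calculated using ε 1.78 × 10⁴ M⁻¹cm⁻¹. Sodium orthovanadate used as reference.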

Rattus norvegicus [3] = assay: Antihyperglycemic activity in Charles Foster/Wistar albino rat assessed as reduction in blood glucose level at 100 mg/kg, po administered 30 mins before sucrose challenge; assay type: functional
How it was run: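 Male Charles Foster/Wistar rats, 160 ± 20 g, fasted 16 h; animals with glucose 60–80 mg/dl used, 5–6 per group. Given 100 mg/kg orally as suspension in 1.0% gum acacia (controls vehicle alone). Sucrose 10.0 g/kg orally 30 min later. Glucometer readings at 30, 60, 90, 120 min. Percent activity derived from AUC of treated versus control groups.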

Rattus norvegicus [4] = assay: Antihyperglycemic activity against sucrose challenged streptozotocin-induced diabetic Sprague-Dawley albino rat assessed as reduction in blood glucose level at 100 mg/kg, po administered 30 mins before sucrose challenge measured after 5 hrs; assay type: functional; how it was run: as §1
[5] = target: T2, Tyrosine-protein phosphatase non-receptor type 1 (Homo sapiens, UniProt P18031); assay: Inhibition of protein tyrosine phosphatase-1B at 10 uM incubated for 10 mins using pNPP substrate in absence of Triton X-100 by modified Goldstein method; how it was run: as §2
T2 sequence (P18031 whole entry): T1 sequence (whole entry)

[6] = target: Dipeptidyl peptidase 4 (Homo sapiens) (UniProt P27487); assay: Inhibition of DPP4 assessed as rate of substrate cleavage using Gly-Pro-AMC substrate by spectrofluorometry
How it was run: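 DPP-IV activity read by fluorescence at 37 °C, excitation 355 nm and emission 460 nm. Initial rate calculated over the first 15 min as increase in fluorescence intensity.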

[7] = target: T2, Tyrosine-protein phosphatase non-receptor type 1; assay: Inhibition of protein tyrosine phosphatase-1B at 10 uM incubated for 10 mins using pNPP substrate in presence of 0.01% Triton X-100 by modified Goldstein method; how it was run: as §2
Mus musculus [8] = species: Mus musculus; assay: Antihyperglycemic activity in C57BL/Ks db/db mouse assessed as reduction in blood glucose level measured after 3 days relative to control; assay type: functional
Rattus norvegicus [9] = assay: Antihyperglycemic activity against sucrose challenged streptozotocin-induced diabetic Sprague-Dawley albino rat assessed as reduction in blood glucose level at 25 mg/kg, po administered 30 mins before sucrose challenge; assay type: functional
How it was run: (§3)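 Streptozotocin-diabetic Sprague Dawley rats: streptozotocin 60 mg/kg ip in citrate pH 4.5; rats at 144–270 mg/dl after 48 h used. Oral doses of 7.5–100 mg/kg in 1.0% gum acacia, then sucrose 2.5 g/kg. Glucose measured at 30, 60, 90, 120, 180, 240, 300 and 1440 min. ED50 taken from dose response. Mean ± SD, n = 5; Dunnett's test.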

Mus musculus [10] = assay: Antidyslipidemic activity in C57BL/Ks db/db mouse assessed as reduction in plasma triglyceride level at 100 mg/kg, po; assay type: functional
How it was run: (§4)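 db/db mice (C57BL/KsBom, 12–18 weeks, 5 male and 5 female) dosed orally at 100 mg/kg in 1.0% gum acacia. Blood collected on day 8 for serum lipids. Mean ± SD, n = 5, against vehicle-treated db/db controls; Dunnett's test.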

Rattus norvegicus [11] = assay: Antihyperglycemic activity against sucrose challenged streptozotocin-induced diabetic Sprague-Dawley albino rat assessed as reduction in blood glucose level at 7.5 mg/kg, po administered 30 mins before sucrose challenge; assay type: functional; how it was run: as §3
Rattus norvegicus [12] = assay: Antihyperglycemic activity against sucrose challenged streptozotocin-induced diabetic Sprague-Dawley albino rat assessed as reduction in blood glucose level administered orally 30 mins before sucrose challenge; assay type: functional; details: po; how it was run: as §3
Rattus norvegicus [13] = assay: Antihyperglycemic activity against sucrose challenged streptozotocin-induced diabetic Sprague-Dawley albino rat assessed as reduction in blood glucose level at 50 mg/kg, po administered 30 mins before sucrose challenge; assay type: functional; how it was run: as §3
Rattus norvegicus [14] = assay: Antihyperglycemic activity against sucrose challenged streptozotocin-induced diabetic Sprague-Dawley albino rat assessed as reduction in blood glucose level at 100 mg/kg, po administered 30 mins before sucrose challenge; assay type: functional; how it was run: as §1
Mus musculus [15] = assay: Antihyperglycemic activity in C57BL/Ks db/db mouse assessed as reduction in blood glucose level at 100 mg/kg, po measured 6 days post dose by postprandial glucose tolerance test; assay type: functional; details: 144 h
How it was run: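 C57BL/KsBom-db mice, 12–18 weeks, 40–50 g, 5 male and 5 female, at 23 °C with 12/12 h light cycle. Treated orally at 100 mg/kg, vehicle 1.0% gum acacia. Day 6 postprandial test: glucose at −0.5 h and 0 h, then at 1, 2, 3, 4 and 6 h after dosing.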

Mus musculus [16] = assay: Antidyslipidemic activity in C57BL/Ks db/db mouse assessed as plasma HDL-cholesterol level at 100 mg/kg, po; assay type: functional; how it was run: as §4
Mus musculus [17] = assay: Antihyperglycemic activity in C57BL/Ks db/db mouse assessed as reduction in blood glucose level at 100 mg/kg, po measured 10 days post dose by postprandial glucose tolerance test; assay type: functional; details: 240 h, in the assay text read “oral glucose tolerance test” for “postprandial glucose tolerance test”
How it was run: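 db/db mice (C57BL/KsBom, 12–18 weeks, 40–50 g) given 100 mg/kg orally, vehicle 1.0% gum acacia. Day 10 OGTT after overnight fast: glucose at −30 min and drug given, then glucose at 0 min. Glucose 3 g/kg given, with readings at 30, 60, 90 and 120 min.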

Mus musculus [18] = assay: Antidyslipidemic activity in C57BL/Ks db/db mouse assessed as reduction in plasma cholesterol level at 100 mg/kg, po; assay type: functional; how it was run: as §4
Rattus norvegicus [19] = assay: Antihyperglycemic activity against sucrose challenged streptozotocin-induced diabetic Sprague-Dawley albino rat assessed as reduction in blood glucose level at 15 mg/kg, po administered 30 mins before sucrose challenge; assay type: functional; how it was run: as §3

Sequence of Dipeptidyl peptidase 4 (Homo sapiens) (P27487 whole entry, looked up): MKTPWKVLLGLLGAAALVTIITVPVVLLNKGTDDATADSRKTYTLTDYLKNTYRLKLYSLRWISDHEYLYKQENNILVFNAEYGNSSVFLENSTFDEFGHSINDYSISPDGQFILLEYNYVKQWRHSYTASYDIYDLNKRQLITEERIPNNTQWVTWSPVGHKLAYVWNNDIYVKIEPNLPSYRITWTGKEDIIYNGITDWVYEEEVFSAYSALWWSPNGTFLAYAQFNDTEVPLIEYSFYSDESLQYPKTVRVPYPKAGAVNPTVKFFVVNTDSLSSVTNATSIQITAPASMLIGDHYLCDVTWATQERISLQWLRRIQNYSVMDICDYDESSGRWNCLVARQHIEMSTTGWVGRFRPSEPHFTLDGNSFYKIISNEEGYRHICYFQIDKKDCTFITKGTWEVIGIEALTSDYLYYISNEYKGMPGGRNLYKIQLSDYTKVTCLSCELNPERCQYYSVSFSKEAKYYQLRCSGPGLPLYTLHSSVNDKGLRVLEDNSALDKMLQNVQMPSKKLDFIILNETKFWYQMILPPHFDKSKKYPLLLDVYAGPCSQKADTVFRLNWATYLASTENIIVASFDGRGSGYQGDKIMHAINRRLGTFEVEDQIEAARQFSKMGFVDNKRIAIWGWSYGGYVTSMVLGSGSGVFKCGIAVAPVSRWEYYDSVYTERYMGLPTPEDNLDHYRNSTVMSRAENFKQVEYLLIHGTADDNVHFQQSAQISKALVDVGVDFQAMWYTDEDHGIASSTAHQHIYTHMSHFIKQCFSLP

| inhibition [2] | IC50 [5] | inhibition [6] | IC50 [7] | Activity [2] | SMILES | inhibition in vivo at 100 mg/kg (Rattus norvegicus [1]) | inhibition in vivo at 100 mg/kg (Rattus norvegicus [3]) | inhibition in vivo at 100 mg/kg (Rattus norvegicus [4]) | further results |
| --- | --- | --- | --- | --- | --- | --- | --- | --- | --- |
| 89.5% | 4.4 µM | inactive | 4.42 µM |  | COc1ccc(-c2cc(-c3ccccc3)no2)c(OCCCN2CCCCC2)c1 | 15% | 20.8% | 14.7% |  |
|  |  |  |  |  | COc1ccc(Cl)cc1C(=O)NCCc1ccc(S(=O)(=O)NC(=O)NC2CCCCC2)cc1 [GLYBURIDE] |  | 33.9% | 32.8% | inhibition (INH) (Mus musculus [8]): 13.6% |
| 20.1% | 26.7 µM |  | 26.7 µM |  | CCOC(=O)CCCOc1cc(OC)ccc1-c1cc(-c2ccccc2)no1 |  | 4.6% |  |  |
| 82.7% | 3.5 µM | inactive | 3.46 µM |  | COc1ccc(-c2cc(-c3ccccc3)no2)c(OCCCN2CCCC2)c1 | 11.2% | 21.2% | 13.4% |  |
| 89.4% | 5.5 µM | inactive | 5.44 µM |  | COc1ccc(-c2cc(-c3ccccc3)no2)c(OCCN(C(C)C)C(C)C)c1 | 9.7% | 21.7% | 11.4% |  |
|  | 4.3 µM |  | 6.89 µM | 82.8% | CCN(CC)CC(O)COc1cc(OC)ccc1-c1cc(-c2ccccc2)no1 (stereo not drawn) | 11.4% | 13.8% | 11.6% |  |
|  | 3.4 µM | inactive | 4.2 µM | 86.2% | COc1ccc(-c2cc(-c3ccccc3)no2)c(OCC(O)CN2CCCC2)c1 (stereo not drawn) | 17.6% | 26.8% | 18.5% | inhibition in vivo at 25 mg/kg (Rattus norvegicus [9]): 13.8%; inhibition in vivo at 100 mg/kg (Mus musculus [10]): -8.5%; inhibition in vivo at 7.5 mg/kg (Rattus norvegicus [11]): 8.4%; inhibition (INH) (Mus musculus [8]): 15.7%; ED50 (Rattus norvegicus [12]): 80.2 mg/kg; inhibition in vivo at 50 mg/kg (Rattus norvegicus [13]): 17.9%; inhibition in vivo at 100 mg/kg (Rattus norvegicus [14]): 18.5%; inhibition in vivo at 100 mg/kg (Mus musculus [15]): 15.9%; Activity (Mus musculus [16]): 1.8%; inhibition in vivo at 100 mg/kg (Mus musculus [17]): 15.5%; inhibition in vivo at 100 mg/kg (Mus musculus [18]): -9.8%; inhibition in vivo at 15 mg/kg (Rattus norvegicus [19]): 11.6% |
| 21.8% | 28 µM |  | 28.2 µM |  | CCN(CC)CCCOc1cc(OC)ccc1-c1cc(-c2ccccc2)no1 | 9.2% | 14.3% | 7.8% |  |
| 22.3% | 25.3 µM |  | 25.3 µM |  | COc1ccc(-c2cc(-c3ccccc3)no2)c(OCCCN(C)C)c1 |  | 11.8% |  |  |
|  | 31.1 µM |  | 31.3 µM | 11.8% | COc1ccc(-c2cc(-c3ccccc3)no2)c(OCC2CO2)c1 (stereo not drawn) |  | 10.7% |  |  |
|  | 22.3 µM |  | 22.4 µM | 24.4% | COc1ccc(-c2cc(-c3ccccc3)no2)c(OCCCC(=O)O)c1 | 14.2% | 14.2% | 14.9% |  |
